Test results reported in paper PMC7719388 (Clinical and Translational Science, 2020).
Entries after “also recorded” stand apart in the source; their conditions may differ. Where two headings read alike, the source gives them in different places.

How the values were obtained:
healthy male subjects [1] = assay: First-in-human single ascending dose study: safety and tolerability; assay type: in vivo
How it was run: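 Six cohorts were randomized 6 active vs 2 placebo (5 vs 2 in cohort 1), with two sentinel subjects dosed 48 h ahead. Dosing was a 30-min IV infusion. Cohorts 1–3 used sterile water diluent and an 18G cannula. Cohorts 4–6 used 5% glucose at 1 mg/mL, a 16G cannula in the largest antecubital vein and a 5 mL 5% glucose flush. Monitoring covered AEs, physical examinations, vital signs, 24-h Holter and laboratory tests; discharge was at 7 days.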

[2] = Pharmacokinetics after 30-minute intravenous infusion; assay type: in vivo, human
How it was run: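 Healthy men received a 30-min IV infusion of test compound. Serum levels were measured by validated LC‑MS/MS (lower limit of quantification 5 ng/mL), with samples taken after each ECG extraction. Noncompartmental analysis was done per dose level. Values below the limit were set to zero before Tmax and treated as missing after Tmax.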

healthy male subjects [3] = assay: 24-hour Holter ECG: QTcF, QT subintervals and concentration-effect analysis; assay type: in vivo, human; settings: for ΔΔ Tp‐Tend / ΔΔJp‐Tpc / ΔΔQRS / ΔΔQTcF: model prediction at geometric mean Cmax
How it was run: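 Healthy men aged 18–45 received a 30-min IV infusion of test compound or 0.9% NaCl placebo, randomized and double-blind. 12-lead Holter recording ran for 24 h from just before dosing. At set times subjects lay supine for at least 8 min, and triplicate ECGs were extracted from the last 3 min. A blinded operator used global median beat analysis. QT was Fridericia-corrected and split into QRS, Jp‑Tpc and Tp‑Tend. Placebo-corrected change from baseline was modelled linearly against concentration, with subject as a random effect, and predicted at geometric mean Cmax per dose.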

healthy male subjects [4] = assay: Tremorography; assay type: in vivo, human; settings: all dose levels
How it was run: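 A three-axis accelerometer was taped to the dorsal mid third ray of the right hand. Subjects sat semirecumbent with the arm extended horizontally, hand dorsum up, at predefined pre- and post-dose times. Each axis was bandpass filtered at 1–20 Hz (zero-phase third-order Butterworth). Power spectral densities were combined by L1-norm, and the read-outs were peak frequency and its amplitude.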

KCa2 channel [5] = assay: In vitro inhibition of KCa2 channels; assay type: biochemical; settings: equivalent of 0.77 µM
KCa2 channel [6] = settings: cited from earlier work
[7] = tested on: Kv11.1 (human ether‐à‐go‐go‐related gene) channel; settings: read-out: IC50 for the Kv11.1 channel; in vitro; ref unpublished data; cited from earlier work
[8] = in man, assumed; cited from earlier work
minipigs = settings: high dose levels (equivalent to 27.3 mg/kg in man); cited from earlier work
conscious pigs = settings: ref unpublished data; cited from earlier work
[9] = in vitro, 30 µM (estimated concentration: 12,000 ng/mL); preclinical; cited from earlier work
[10] = cited from earlier work
[11] = 2 mg/kg, mean volume 15.0 mL, 6 subjects
[12] = 2 mg/kg, mean volume 33.3 mL, 6 subjects
[13] = 1.5 and 2 mg/kg, 3+3 subjects, changed formulation
[14] = 3 and 4 mg/kg, 3+3 subjects, changed formulation
[15] = 5 and 6 mg/kg, 3+3 subjects, changed formulation

## CN(CC#N)C(=O)C[C@H](Nc1nc2ccccc2[nH]1)c1cccc(C(F)(F)F)c1 [AP30663]
Healthy male subjects [1]; 1 mg/kg, 5 subjects
  Number of AEs: 1
  Number of infusion site AEs: 1
  Severity of AEs: Mild
Healthy male subjects [1]; 1 mg/kg, 5 subjects, AEs considered related
  Number of subjects with AEs: 1 (20%)
Healthy male subjects [1]; 1 mg/kg, 5 subjects, subject lost to follow-up, AE ongoing at day 7
  Median duration of AEs: >7 days ^a
Healthy male subjects [1]; [11]
  Median duration of AEs: 0.521 days
  Number of AEs: 4
  Number of infusion site AEs: 4
  Number of subjects with AEs: 4 (67%)
  Severity of AEs: Mild
Healthy male subjects [1]; [12]
  Median duration of AEs: 32 days
  Number of AEs: 10
  Number of infusion site AEs: 10
  Number of subjects with AEs: 5 (83%)
  Severity of AEs: Mild
Healthy male subjects [1]; [13]
  Median duration of AEs: 1.08 days
  Number of AEs: 3
  Number of infusion site AEs: 3
  Number of subjects with AEs: 1 (33%)
  Severity of AEs: Mild
Healthy male subjects [1]; 2 subjects in cohort 3
  duration of hardening of the vein upon palpation until resolved: ~4 months
Healthy male subjects [1]; [14]
  Median duration of AEs: 13 days
  Number of AEs: 2
  Number of infusion site AEs: 2
  Number of subjects with AEs: 1 (33%)
  Severity of AEs: Mild
Healthy male subjects [1]; [15]
  Median duration of AEs: 22 days
  Number of AEs: 2
  Number of infusion site AEs: 2
  Number of subjects with AEs: 1 (33%)
  Severity of AEs: Mild
Healthy male subjects [1]; all dose levels
  central nervous system symptoms or signs: no symptoms or signs of engagement of the central nervous system
  serious AEs: No serious AEs
Healthy male subjects [1]; cohorts 1–3
  number of AEs related to the administration site: 15
Healthy male subjects [1]; cohorts 1–3, 10 of 17 subjects
  subjects with AEs related to the administration site: 59%
Healthy male subjects [1]; cohorts 4–6, 9 of 18 subjects
  subjects with AEs related to the administration site: 50%
Healthy male subjects [1]; cohorts 4–6, changed administration procedure
  number of AEs related to the administration site: 15
Healthy male subjects [1]; doses up to 6 mg/kg
  overall safety and tolerability: safe and systemically well‐tolerated; also recorded: safe and well‐tolerated systemically
Healthy male subjects [1]; in vivo
  time to full recovery of infusion site AEs: up to 110 days
Healthy male subjects [1]; mild, temporary
  related AEs that were related to the infusion site: 33 of 34
Healthy male subjects [1]; of 73 AEs in 30 of 47 subjects
  number of AEs considered related to AP30663 administration: 34
[2]; 1 mg/kg, 5 mg/mL
  Geometric mean Cmax of AP30663: 3398 ng/mL
[2]; 1.5 mg/kg, 1 mg/mL
  Geometric mean Cmax of AP30663: 4428 ng/mL
[2]; 2 mg/kg, 1 mg/mL
  Geometric mean Cmax of AP30663: 4644 ng/mL
[2]; 2 mg/kg, 5 mg/mL
  Geometric mean Cmax of AP30663: 6609 ng/mL
[2]; 2 mg/kg, 10 mg/mL
  Geometric mean Cmax of AP30663: 7154 ng/mL
[2]; 3 mg/kg, 1 mg/mL
  Geometric mean Cmax of AP30663: 7950 ng/mL
[2]; 4 mg/kg, 1 mg/mL
  Geometric mean Cmax of AP30663: 7994 ng/mL
[2]; 5 mg/kg, 1 mg/mL
  Geometric mean Cmax of AP30663: 7941 ng/mL
[2]; 6 mg/kg dose level
  observed maximum total plasma concentration: around 25.5 µM
[2]; 6 mg/kg, 1 mg/mL
  Geometric mean Cmax of AP30663: 10245 ng/mL
[2]; 1-6 mg/kg
  dose proportionality of Cmax: less than dose proportional increase
[2]; 30‐minute linear infusion
  median Tmax: 30 min
[2]; highest dose levels
  Volume of distribution: 98.4 L
[2]; lower dose levels
  clearance: 11.5 L/h
[2]; lowest dose
  Volume of distribution: 65.8 L
[2]; overall
  mean clearance: 12.5 ± 3.2 L/h
[2]; three highest dose levels
  clearance: 15.9 L/h
[2]; with increasing doses
  dose normalized Cmax and area under the curve (AUC): decreased with increasing doses
Healthy male subjects [3]; 1 mg/kg, 5 mg/mL
  ΔΔ Tp‐Tend: 1.9 ± 1.3 ms
  ΔΔJp‐Tpc: 6.2 ± 3.0 ms
  ΔΔQRS: 1.0 ± 1.0 ms
Healthy male subjects [3]; 1 mg/kg, 5 mg/mL, mean ± SD
  ΔΔQTcF: 10.5 ± 3.3 ms
Healthy male subjects [3]; 1.5 mg/kg, 1 mg/mL
  ΔΔ Tp‐Tend: 2.6 ± 1.4 ms
  ΔΔJp‐Tpc: 7.0 ± 3.0 ms
  ΔΔQRS: 0.9 ± 1.0 ms
  ΔΔQTcF: 11.8 ± 3.4 ms
Healthy male subjects [3]; 2 mg/kg, 1 mg/mL
  ΔΔ Tp‐Tend: 2.8 ± 1.4 ms
  ΔΔJp‐Tpc: 7.2 ± 3.0 ms
  ΔΔQRS: 0.9 ± 1.9 ms
  ΔΔQTcF: 12.0 ± 3.5 ms
Healthy male subjects [3]; 2 mg/kg, 5 mg/mL
  ΔΔ Tp‐Tend: 4.1 ± 1.7 ms
  ΔΔJp‐Tpc: 8.8 ± 3.3 ms
  ΔΔQRS: 0.6 ± 1.1 ms
  ΔΔQTcF: 14.4 ± 3.9 ms
Healthy male subjects [3]; 2 mg/kg, 10 mg/mL
  ΔΔ Tp‐Tend: 4.5 ± 1.8 ms
  ΔΔJp‐Tpc: 9.2 ± 3.3 ms
  ΔΔQRS: 0.5 ± 1.1 ms
  ΔΔQTcF: 15.1 ± 4.1 ms
Healthy male subjects [3]; 3 mg/kg, 1 mg/mL
  ΔΔ Tp‐Tend: 5.0 ± 1.9 ms
  ΔΔJp‐Tpc: 9.8 ± 3.5 ms
  ΔΔQRS: 0.4 ± 1.2 ms
  ΔΔQTcF: 16.0 ± 4.3 ms
Healthy male subjects [3]; 4 mg/kg, 1 mg/mL
  ΔΔ Tp‐Tend: 5.0 ± 1.9 ms
  ΔΔJp‐Tpc: 9.9 ± 3.5 ms
  ΔΔQRS: 0.4 ± 1.2 ms
  ΔΔQTcF: 16.1 ± 4.3 ms
Healthy male subjects [3]; 5 mg/kg, 1 mg/mL
  ΔΔ Tp‐Tend: 5.0 ± 1.9 ms
  ΔΔJp‐Tpc: 9.8 ± 3.5 ms
  ΔΔQRS: 0.4 ± 1.2 ms
  ΔΔQTcF: 16.0 ± 4.3 ms
Healthy male subjects [3]; 6 mg/kg, 1 mg/mL
  ΔΔ Tp‐Tend: 6.5 ± 2.3 ms
  ΔΔJp‐Tpc: 11.7 ± 3.9 ms
  ΔΔQRS: 0.1 ± 1.4 ms
Healthy male subjects [3]; all dose levels
  effect on PR interval: no effect
  effect on P‐wave duration: no effect
  effect on QRS duration: no effect
  effect on QTcF interval and QT subintervals: dose‐dependent transient effect
  effect on RR interval: no effect
Healthy male subjects [3]; any dose level
  subjects with QTcF interval exceeding 450 ms: no subject
  subjects with QTcF interval prolongation of > 60 ms: no subject
Healthy male subjects [3]; prespecified linear model, P = 0.001
  slope of concentration-effect on Tp‐Tend interval (± standard error): 0.670 ± 0.221 ms/(ug/mL)
Healthy male subjects [3]; prespecified linear model, P = 0.003
  slope of concentration-effect on QTcF interval (± standard error): 1.201 ± 0.431 ms/(ug/mL)
Healthy male subjects [3]; prespecified linear model, P = 0.007
  slope of concentration-effect on Jp‐Tpc interval (± standard error): 0.799 ± 0.327 ms/(ug/mL)
Healthy male subjects [3]; prespecified linear model, P = 0.870
  slope of concentration-effect on QRS duration (± standard error): −0.145 ± 0.129 ms/(ug/mL)
Healthy male subjects [4]
  tremorography mean amplitude: 0.2 mG^2•Hz^‐1
  tremorography recordings: normal and unchanged
KCa2 channel [5]
  IC50 for the KCa2 channel, equivalent concentration: ~ 300 ng/mL
KCa2 channel [6]
  inhibition of KCa2 channel subclasses: inhibits all three subclasses of KCa2 channels
KCa2 channel [6]; read-out: IC50 for the KCa2 channel, preclinical, no reference given
  IC50: 770 nM
KCa2 channel [6]; read-out: IC50 for the KCa2 channels, in vitro, ref unpublished data
  IC50: ~1000 nM
[7]
  IC50: 4000 nM
[8]
  free fraction: 6.4%
minipigs
  tremor: induced tremor
Conscious pigs
  atrial refractoriness: selectively increase atrial refractoriness; also recorded: increased atrial refractoriness
  conversion of vernakalant‐resistant AF: converted vernakalant‐resistant AF
  effect on ventricular repolarization: little or no effect
  reinduction of AF: prevented its reinduction
[9]
  effect on the ventricular interval: no effect

## CN(CCOc1ccc(NS(C)(=O)=O)cc1)CCc1ccc(NS(C)(=O)=O)cc1 [Dofetilide, dofetilide]
[10]
  effect on Jp‐Tpc interval per concentration: 14.1 ms per ng/mL
  effect on Tp‐Tend interval per concentration: 14.5 ms per ng/mL
